Test results: ChEMBL document CHEMBL4334465, “SAR Studies on Aromatic Acylhydrazone-Based Inhibitors of Fungal Sphingolipid Synthesis as Next-Generation Antifungal Agents” (J Med Chem, 2019)
Values after ≈ are worked out from the molar mass of the structure shown.

How the values were obtained:
[1] = tested on: Cryptococcus neoformans; test: Antifungal activity against Cryptococcus neoformans H99 measured after 24 to 72 hrs; assay type: functional; details: var grubii H99
How it was run: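 Modified CLSI broth microdilution with inoculum per M27A3. Compounds were serially diluted 32 to 0.03 μg/mL. Media: C. neoformans in HEPES-buffered YNB without amino acids (pH 7.0, 2% glucose); Candida strains in YNB without ammonium sulfate or amino acids plus 1% asparagine (pH 7.0, 2% glucose); A. fumigatus in RPMI (pH 7.0, 2% glucose).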

[2] = tested on: Cryptococcus neoformans; test: Fungicidal activity against Cryptococcus neoformans H99 measured after 24 hrs by time-kill assay; assay type: functional, var grubii H99
How it was run: (§1)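 Overnight C. neoformans washed in PBS and resuspended in HEPES-buffered YNB, pH 7.4. 2 × 10⁴ cells exposed to a range of drug concentrations in 10 mL with 0.5% DMSO final, at 37°C, 5% CO₂, shaking at 200 rpm. Aliquots sampled over 96 h, diluted and plated on YPD; CFU counted after 48 h at 30°C.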

[3] = tested on: A549; test: Cytotoxicity against human A549 cells after 24 to 48 hrs by MTT assay; assay type: functional; details: read-out: LD50 (the source's name)
How it was run: (§2)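 A549 and HepG2 kept in DMEM with 10% FBS and 1% pen-strep. At passage 7, seeded at 10⁵ cells/well and allowed to adhere 14 h. Compound added at 0.03–128 μg/mL, untreated wells as controls. Incubation 37°C, 5% CO₂ for 24 or 48 h. MTT (5 mg/mL in PBS) added for 4 h, formazan dissolved in DMSO, OD570.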

[4] = tested on: HepG2; test: Cytotoxicity against human HepG2 cells after 24 to 48 hrs by MTT assay; assay type: functional; details: read-out: LD50 (the source's name); how it was run: as §2
[5] = Selectivity index, ratio of LD50 for human A549 cells to MIC80 for Cryptococcus neoformans H99; assay type: toxicity; details: read-out: Selectivity Index
How it was run: (§3)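 SI = LD₅₀/MIC₈₀. Cytotoxicity: A549 or HepG2 cells (DMEM, 10% FBS, passage 7, 10⁵ cells/well) adhered 14 h, then exposed to 0.03–128 μg/mL for 24 or 48 h at 37°C, 5% CO₂; MTT 4 h, formazan dissolved in DMSO, read at 570 nm. MIC₈₀ against C. neoformans from broth microdilution in HEPES-buffered YNB, pH 7.0.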

[6] = Selectivity index, ratio of LD50 for human HepG2 cells to MIC80 for Cryptococcus neoformans H99; assay type: toxicity; details: read-out: Selectivity Index; how it was run: as §3
[7] = tested on: Cryptococcus neoformans; test: Fungicidal activity against Cryptococcus neoformans H99 measured after 48 hrs by time-kill assay; assay type: functional, var grubii H99; how it was run: as §1

Compound | MIC80 [1] | MFC100 [2] | CC50 [3] | CC50 [4] | selectivity ratio [5] | selectivity ratio [6] | MFC100 [7]
O=C(N/N=C/c1cc(OC(F)(F)F)ccc1O)c1ccc(Br)cc1Br | 0.25 µg/mL (≈ 0.519 µM) | 2 µg/mL (≈ 4.15 µM) | 32 µg/mL (≈ 66.4 µM) | 64 µg/mL (≈ 133 µM) | 128 | 256 | 
O=C(N/N=C/c1cc(Cl)ccc1O)c1cccc(F)c1F | 1 µg/mL (≈ 3.22 µM) |  | 72 µg/mL (≈ 232 µM) | 32 µg/mL (≈ 103 µM) | 72 | 32 | 0.5 µg/mL (≈ 1.61 µM)
O=C(N/N=C/c1cc(Br)ccc1O)c1ccc(C(F)(F)F)cc1F | 0.5 µg/mL (≈ 1.23 µM) |  | 16 µg/mL (≈ 39.5 µM) | 16 µg/mL (≈ 39.5 µM) | 32 | 32 | 1 µg/mL (≈ 2.47 µM)
O=C(N/N=C/c1cc(Br)cc(Br)c1O)c1ccc(C(F)(F)F)cc1F | 0.12 µg/mL (≈ 0.248 µM) |  | 64 µg/mL (≈ 132 µM) | 16 µg/mL (≈ 33.1 µM) | 533 | 133 | 0.5 µg/mL (≈ 1.03 µM)
O=C(N/N=C/c1cc(Br)cc(Br)c1O)c1cccc(Br)c1Br | 0.5 µg/mL (≈ 0.9 µM) |  | 32 µg/mL (≈ 57.6 µM) | 16 µg/mL (≈ 28.8 µM) | 64 | 32 | 2 µg/mL (≈ 3.6 µM)
O=C(N/N=C/c1cc(Br)cc(Br)c1O)c1ccc(OC(F)(F)F)cc1F | 0.06 µg/mL (≈ 0.12 µM) |  | 16 µg/mL (≈ 32 µM) | 16 µg/mL (≈ 32 µM) | 267 | 267 | 0.5 µg/mL (≈ 1 µM)
Cc1ccccc1C(=O)N/N=C/c1cc(C#N)ccc1O | 4 µg/mL (≈ 14.3 µM) |  |  |  |  |  | 
Nc1ccc(C(=O)N/N=C/c2ccc(Br)cc2O)cc1 | 4 µg/mL (≈ 12 µM) |  |  |  |  |  | 
O=C(N/N=C/c1ccc(Br)cc1O)c1cccc(C(F)(F)F)c1 | 0.5 µg/mL (≈ 1.29 µM) |  | 64 µg/mL (≈ 165 µM) | 16 µg/mL (≈ 41.3 µM) | 128 | 32 | 2 µg/mL (≈ 5.17 µM)
Cc1ccc(O)c(/C=N/NC(=O)c2cc(Br)ccc2Br)c1 | 1 µg/mL (≈ 2.43 µM) |  | 32 µg/mL (≈ 77.7 µM) | 32 µg/mL (≈ 77.7 µM) | 32 | 32 | 0.5 µg/mL (≈ 1.21 µM)
O=C(c1ccc(Br)cc1)n1ccc(-c2cc(Br)cc(Br)c2O)n1 | > 16 µg/mL |  |  |  |  |  | 
O=C(N/N=C/c1cc(Br)ccc1O)c1cc(Br)ccc1Br | 0.25 µg/mL (≈ 0.524 µM) |  | 16 µg/mL (≈ 33.5 µM) | 32 µg/mL (≈ 67.1 µM) | 64 | 128 | 1 µg/mL (≈ 2.1 µM)
O=C(N/N=C/c1c(O)ccc2ccccc12)c1cc(Br)cc(Br)c1 | 0.25 µg/mL (≈ 0.558 µM) | 0.5 µg/mL (≈ 1.12 µM) | 2 µg/mL (≈ 4.46 µM) | 4 µg/mL (≈ 8.93 µM) | 8 | 16 | 
